From ChEMBL document CHEMBL1146123, “Kinesin spindle protein (KSP) inhibitors. Part 2: the design, synthesis, and characterization of 2,4-diaryl-2,5-dihydropyrrole inhibitors of the mitotic kinesin KSP” (Bioorg Med Chem Lett, 2006)

Key:
[1] = molecular target: T1, Kinesin-like protein KIF11 (Homo sapiens, UniProt P52732); assay: Inhibition of KSP
T1 sequence (P52732 whole entry): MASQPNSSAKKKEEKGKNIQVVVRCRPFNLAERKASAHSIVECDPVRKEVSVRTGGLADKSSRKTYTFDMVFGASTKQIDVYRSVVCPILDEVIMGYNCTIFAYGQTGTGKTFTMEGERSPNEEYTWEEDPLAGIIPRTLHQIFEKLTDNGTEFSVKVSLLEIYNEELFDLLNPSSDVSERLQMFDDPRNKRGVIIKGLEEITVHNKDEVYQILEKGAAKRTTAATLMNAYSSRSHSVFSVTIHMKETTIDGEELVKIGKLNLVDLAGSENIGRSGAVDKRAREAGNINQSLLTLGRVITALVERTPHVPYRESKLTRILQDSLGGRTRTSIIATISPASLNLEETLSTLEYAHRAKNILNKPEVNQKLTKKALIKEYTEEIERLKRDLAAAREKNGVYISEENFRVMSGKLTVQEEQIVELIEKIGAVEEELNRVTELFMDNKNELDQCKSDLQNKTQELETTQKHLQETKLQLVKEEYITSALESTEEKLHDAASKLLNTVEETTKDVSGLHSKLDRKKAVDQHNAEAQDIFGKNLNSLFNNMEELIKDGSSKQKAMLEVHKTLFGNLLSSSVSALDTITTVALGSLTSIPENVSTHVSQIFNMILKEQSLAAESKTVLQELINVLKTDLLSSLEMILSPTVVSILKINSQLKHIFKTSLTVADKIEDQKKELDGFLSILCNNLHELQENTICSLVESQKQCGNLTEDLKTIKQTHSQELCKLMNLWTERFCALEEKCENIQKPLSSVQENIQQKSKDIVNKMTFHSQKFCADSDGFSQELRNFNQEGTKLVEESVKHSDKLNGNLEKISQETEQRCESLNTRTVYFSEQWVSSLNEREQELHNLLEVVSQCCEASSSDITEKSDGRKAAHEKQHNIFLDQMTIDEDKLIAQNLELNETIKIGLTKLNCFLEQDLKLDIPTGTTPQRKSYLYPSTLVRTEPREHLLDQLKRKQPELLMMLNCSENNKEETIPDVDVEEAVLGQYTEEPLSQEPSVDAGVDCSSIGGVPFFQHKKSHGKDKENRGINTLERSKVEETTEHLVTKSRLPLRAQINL

A2780 = assay: Mitotic arrest in A2780 cells; assay type: functional, cell-based; conditions: Homo sapiens
Procedure, shortened: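 Mitosis-specific nucleolin phosphorylation read-out. Total nucleolin is captured on streptavidin paramagnetic beads carrying biotinylated anti-nucleolin antibody 4E2, and detected by electrochemiluminescence of a Tris-bipyridyl label. Cells were treated for 16 h with a 7-point, half-log dilution series. EC50 is the average of at least two independent determinations.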

[2] = Volume distribution in monkey at 0.4 mg/kg, iv; assay type: ADME, organism-based, Macaca mulatta; design: dose 0.4 mg/kg, route intravenous; conditions: rhesus monkey, in vivo, read-out: Vdss
Procedure, shortened: (§1)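 Single intravenous dose; rats at 1.0 mg/kg (n = 4), dogs at 0.4 mg/kg (n = 4), monkeys at 0.4 mg/kg (n = 3). Plasma clearance (mL/min/kg), steady-state volume of distribution (Vdss, L/kg) and half-life (h) taken from the plasma concentration profile.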

[3] = Plasma clearance in rat at 1 mg/kg, iv; assay type: ADME, organism-based; design: dose 1 mg/kg, route intravenous; procedure, shortened: as §1
[4] = Half life in dog at 0.4 mg/kg, iv; assay type: ADME, organism-based, Canis lupus familiaris; design: dose 0.4 mg/kg, route intravenous; conditions: in vivo; procedure, shortened: as §1
[5] = Volume distribution in dog at 0.4 mg/kg, iv; assay type: ADME, organism-based, Canis lupus familiaris; design: dose 0.4 mg/kg, route intravenous; conditions: in vivo, read-out: Vdss; procedure, shortened: as §1
[6] = Half life in monkey at 0.4 mg/kg, iv; assay type: ADME, organism-based, Macaca mulatta; design: dose 0.4 mg/kg, route intravenous; conditions: rhesus monkey, in vivo; procedure, shortened: as §1
[7] = Plasma clearance in dog at 0.4 mg/kg, iv; assay type: ADME, organism-based, Canis lupus familiaris; design: dose 0.4 mg/kg, route intravenous; procedure, shortened: as §1
[8] = Half life in rat at 1 mg/kg, iv; assay type: ADME, organism-based; design: dose 1 mg/kg, route intravenous; conditions: in vivo; procedure, shortened: as §1
[9] = Plasma clearance in monkey at 0.4 mg/kg, iv; assay type: ADME, organism-based, Macaca mulatta; design: dose 0.4 mg/kg, route intravenous; conditions: rhesus monkey; procedure, shortened: as §1
[10] = Aqueous solubility at pH 5; assay type: physicochemical; conditions: aqueous solution
[11] = Volume distribution in rat at 1 mg/kg, iv; assay type: ADME, organism-based; design: dose 1 mg/kg, route intravenous; conditions: in vivo, read-out: Vdss; procedure, shortened: as §1
[12] = molecular target: Voltage-gated inwardly rectifying potassium channel KCNH2 (Homo sapiens, UniProt Q12809); assay: Inhibitory activity against human hERG receptor expressed in HEK cells
Chain of Voltage-gated inwardly rectifying potassium channel KCNH2 (Q12809 whole entry): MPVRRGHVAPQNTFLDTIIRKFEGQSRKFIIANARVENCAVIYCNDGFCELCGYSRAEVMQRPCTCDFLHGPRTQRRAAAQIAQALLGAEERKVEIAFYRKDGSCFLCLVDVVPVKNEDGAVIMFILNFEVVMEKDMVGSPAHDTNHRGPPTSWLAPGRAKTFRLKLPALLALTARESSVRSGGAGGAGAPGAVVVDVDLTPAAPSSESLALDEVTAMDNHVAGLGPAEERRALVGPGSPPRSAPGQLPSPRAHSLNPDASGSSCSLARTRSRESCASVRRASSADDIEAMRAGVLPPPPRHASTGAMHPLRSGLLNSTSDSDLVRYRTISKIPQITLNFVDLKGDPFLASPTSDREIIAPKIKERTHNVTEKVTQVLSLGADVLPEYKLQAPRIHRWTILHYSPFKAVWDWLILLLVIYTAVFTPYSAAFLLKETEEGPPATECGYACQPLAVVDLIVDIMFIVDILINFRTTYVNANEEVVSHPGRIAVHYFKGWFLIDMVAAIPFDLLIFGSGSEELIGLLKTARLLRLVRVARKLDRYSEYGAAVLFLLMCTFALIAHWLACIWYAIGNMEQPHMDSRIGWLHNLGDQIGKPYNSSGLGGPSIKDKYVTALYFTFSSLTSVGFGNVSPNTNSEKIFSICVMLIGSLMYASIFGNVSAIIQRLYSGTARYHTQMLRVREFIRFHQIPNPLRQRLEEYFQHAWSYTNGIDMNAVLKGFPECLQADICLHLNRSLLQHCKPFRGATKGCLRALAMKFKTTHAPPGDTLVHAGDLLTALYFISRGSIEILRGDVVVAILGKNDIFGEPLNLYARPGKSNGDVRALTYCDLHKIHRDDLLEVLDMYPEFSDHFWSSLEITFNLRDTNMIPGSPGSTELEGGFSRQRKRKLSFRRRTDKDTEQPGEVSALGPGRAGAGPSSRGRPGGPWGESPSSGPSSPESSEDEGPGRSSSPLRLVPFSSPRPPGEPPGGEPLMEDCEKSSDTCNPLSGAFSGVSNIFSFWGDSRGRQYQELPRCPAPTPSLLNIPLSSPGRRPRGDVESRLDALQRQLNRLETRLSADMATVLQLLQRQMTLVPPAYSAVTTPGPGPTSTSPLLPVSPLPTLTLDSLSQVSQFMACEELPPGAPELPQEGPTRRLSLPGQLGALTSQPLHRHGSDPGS

SMILES | IC50 [1] | EC50 (A2780) | further results
CC(C)(C)[C@H](NC(=O)OCCO)C(=O)N1CC(c2cc(F)ccc2F)=C[C@H]1c1ccccc1 | 0.0074 µM | 0.013 µM | 
CC(C)(CN)C(=O)N1CC(c2cc(F)ccc2F)=C[C@H]1c1ccccc1 | 0.0052 µM | 0.011 µM | 
CC(C)[C@@H](N)C(=O)N1CC(c2cc(F)ccc2F)=C[C@H]1c1ccccc1 | 3.1 µM |  | 
CC(C)(C)[C@H](N)C(=O)N1CC(c2cc(F)ccc2F)=C[C@H]1c1ccccc1 | 0.0027 µM | 0.0071 µM | 
N[C@H](C(=O)N1CC(c2cc(F)ccc2F)=C[C@H]1c1ccccc1)C1CC1 |  | 0.0086 µM | Vd [2]: 7.4 L/kg; clearance [3]: 40 mL/min/kg; half-life [4]: 2.3 h; Vd [5]: 3.8 L/kg; half-life [6]: 4.5 h; clearance [7]: 23 mL/min/kg; half-life [8]: 1.4 h; clearance [9]: 21 mL/min/kg; solubility [10]: > 10000 µg/mL; Vd [11]: 4.4 L/kg
CN(C(=O)N1CC(c2cc(F)ccc2F)=C[C@H]1c1ccccc1)C1CCNCC1 |  | 0.0068 µM | solubility [10]: > 10000 µg/mL
CC(=O)N1CCC(N(C)C(=O)N2CC(c3cc(F)ccc3F)=C[C@H]2c2ccccc2)CC1 | 0.05 µM | 0.069 µM | 
CC(C)[C@H](N)C(=O)N1CC(c2cc(F)ccc2F)=C[C@H]1c1ccccc1 | 0.0036 µM | 0.012 µM | 
O=C([C@@H](O)C1CC1)N1CC(c2cc(F)ccc2F)=C[C@H]1c1ccccc1 | 0.011 µM | 0.02 µM | IC50 [12]: 11 µM
CN(CCCN)C(=O)N1CC(c2cc(F)ccc2F)=C[C@H]1c1ccccc1 | 0.016 µM | 0.044 µM | 
CN(C)C(=O)N1CC(c2cc(F)ccc2F)=C[C@@H]1c1ccccc1 | > 50 µM |  | 
CC(=O)N1CC(c2cc(F)ccc2F)=CC1c1ccccc1 (racemic) | 4 µM |  | 
CC(C)(C)C(=O)N1N=C(c2cc(F)ccc2F)CC1c1ccccc1 (racemic) | 0.113 µM |  | 
CC(C)(C)C(=O)N1CC(c2cc(F)ccc2F)=CC1c1ccccc1 (racemic) | 0.085 µM |  | 
